PAFAH2 inh – PAFAH2 (human) inhibition. AID 492956. 340,000 compounds, 0.99% hits. inhibition, % at 3.39 µM. recombinant PAFAH2, FP-rhodamine activity probe, fluorescence polarization;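 active means inhibition above the mean over all tested compounds plus 3 SD, cut at about 30% in these data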;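 further: inhibitors block probe labeling of enzyme so polarization drops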
PAFAH1B3 inh – blocks human PAF acetylhydrolase 1B catalytic subunit 3; recombinant PAFAH1B3, FP-rhodamine probe, fluorescence polarization; inhibition, % at 3.39 µM; 340,000 compounds, 0.28% hits; AID 492972;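 active means inhibition above the screen-wide average of all tested compounds plus 3 SD, cut at about 25% in these data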
pPAFAH inh – inhibitors of human plasma PAF acetylhydrolase (pPAFAH). Q13093. AID 463082. 330,000 compounds, 1.5% hits. inhibition, % at 3.39 µM. recombinant pPAFAH, FP-rhodamine probe fluorescence polarization;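 active means inhibition above the mean inhibition across the screen plus 3 SD, cut at about 25% in these data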;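 further: inhibitors block binding of the rhodamine activity-based probe so polarization drops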
Target sequence (Q13093 whole entry, looked up): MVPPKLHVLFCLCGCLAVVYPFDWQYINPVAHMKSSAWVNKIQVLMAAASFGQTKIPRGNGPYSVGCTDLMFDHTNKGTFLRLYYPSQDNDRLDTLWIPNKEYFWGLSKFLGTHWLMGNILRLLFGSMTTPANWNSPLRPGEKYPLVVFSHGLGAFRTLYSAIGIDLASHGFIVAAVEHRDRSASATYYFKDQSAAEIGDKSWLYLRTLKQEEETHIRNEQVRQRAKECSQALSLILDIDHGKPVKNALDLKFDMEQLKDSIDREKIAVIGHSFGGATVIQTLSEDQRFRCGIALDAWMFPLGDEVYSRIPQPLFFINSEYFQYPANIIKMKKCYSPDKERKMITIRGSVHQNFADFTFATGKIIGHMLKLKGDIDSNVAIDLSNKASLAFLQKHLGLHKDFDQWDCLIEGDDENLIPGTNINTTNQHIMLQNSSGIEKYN
UCH37 DUB inh – inhibitors of human deubiquitinating enzyme UCH37; inhibition, % (concentration not given with the values); 330,000 compounds, 0.33% hits; purified proteasome/UCH37, Ub-AMC cleavage fluorescence;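 active means mean inhibition over replicate wells above about 20%, limit read from the data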
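Reagent: Ub-AMC substrate; assay system: Proteasome-associated human UCH37 deubiquitinase; controls: no-proteasome and no-compound wells; read-out: % inhibition of Ub-AMC cleavage fluorescence; timing: 30 min preincubation with enzyme, 25 min cleavage at room temperature; signal: AMC fluorescence from Ub-AMC cleavage, excitation 355 nm, emission 460 nm; buffer or medium: Tris-HCl pH 7.4 plus ovalbumin, ATP-MgCl2, DTT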
PAFAH1B2 FP inh – blocks human PAF acetylhydrolase 1b catalytic subunit 2. P68402. recombinant PAFAH1B2, FP-rhodamine activity probe, fluorescence polarization. inhibition, % at 3.39 µM. 340,000 compounds, 1.2% hits;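 active means inhibition above the mean of all tested compounds plus 3 SD, cut at about 24% in these data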
GRIN3A LBD mod – NR3A (human) ligand-binding domain modulation. 340,000 compounds, 2.5% hits. NR3A LBD differential scanning fluorimetry, Tm shift; 0% = protein alone, 100% = glycine-bound protein. Tm shift relative to glycine control, % at 25 µM. AID 1259313;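 active means melting temperature shift of at least 10% of the positive control shift, at one fixed dose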
Each line names hits and unclear results; the compound was inactive in the other large screens. Only some compounds are listed: those with a hit (about 4.8% of all), similar ones and a draw of the others.

O=C(NN=Cc1ccc([N+](=O)[O-])o1)C(=O)Nc1ccc(C(=O)O)cc1	none (no result: PAFAH2 inh, PAFAH1B3 inh, pPAFAH inh, PAFAH1B2 FP inh, GRIN3A LBD mod)
O=C(Nc1ccc(Cl)cc1)Nc1ccc(N2CCCC2)c(S(=O)(=O)Nc2ccccc2Cl)c1	GRIN3A LBD mod 31.6
COc1ccccc1C(CC(=O)Nc1ccc(Cl)cc1)c1ccc(OC(C)C)cc1 (stereo not given)	GRIN3A LBD mod 12.2
COc1ccccc1NS(=O)(=O)c1cc(NC(=O)Nc2cccc(C)c2)ccc1N1CCCCC1	GRIN3A LBD mod 24.3
CC(C)Oc1ccc(CNC(=S)Nc2ccccc2)cc1Cl	none
CCC(C)Sc1ccc(-c2nc3ccc(C)cn3c2NCc2ccccc2)cc1OC (stereo not given)	pPAFAH inh 27
O=C(Nc1cccc(C(F)(F)F)c1)N1CCC(c2nc(-c3ccc(F)cc3)no2)CC1	GRIN3A LBD mod 21
Cc1cc(Cl)ccc1OCCCC(=O)OCC(N)=O	none
O=C(COc1ccc(S(=O)(=O)NC2CCCCC2)cc1)N1CCN(c2cccc(Cl)c2)CC1	pPAFAH inh 28
C#CCn1c(=NC(=O)c2cc(-c3cccs3)nc3ccccc23)sc2cc(S(N)(=O)=O)ccc21	GRIN3A LBD mod 15
COc1ccc(C(=O)Nc2ccc(NC(=O)c3cccc(F)c3)cn2)cc1	none
Cc1ccc2cc3cc(C(=O)NCc4ccc5c(c4)OCO5)oc3nc2c1	none (no result: pPAFAH inh)
CC1=C(C#N)C(=O)N(C2CCS(=O)(=O)C2)C(=O)/C1=C\c1ccco1 (stereo not given)	pPAFAH inh 93 (no result: PAFAH2 inh, PAFAH1B3 inh, UCH37 DUB inh, PAFAH1B2 FP inh, GRIN3A LBD mod)
N#C/C(=C\c1ccc(OCc2ccc(C(=O)O)cc2)cc1)C(=O)NCc1ccccc1	none (no result: UCH37 DUB inh)
Cc1nn(-c2ccccc2)c(C)c1C=NNC(=O)c1cnccn1	none (no result: PAFAH2 inh, PAFAH1B3 inh, pPAFAH inh, PAFAH1B2 FP inh, GRIN3A LBD mod)
COCc1cc(C=NNC(=O)c2ccc(Cl)cc2)ccc1OC	none (no result: PAFAH2 inh, PAFAH1B3 inh, pPAFAH inh, PAFAH1B2 FP inh, GRIN3A LBD mod)
C(=NNc1nc2ccccc2[nH]1)c1cccc2nccnc12	none (no result: PAFAH2 inh, PAFAH1B3 inh, pPAFAH inh, PAFAH1B2 FP inh, GRIN3A LBD mod)
COc1cc(/C=C(\C#N)C(=O)N2CCOCC2)cc(Br)c1O	none
Clc1ccccc1/C=N/NC1=Nc2cccc3cccc1c23	GRIN3A LBD mod 19 (no result: UCH37 DUB inh)
COc1cccc(NC(=O)Nc2ccc3nc(C)c(C)nc3c2)c1	GRIN3A LBD mod 28 (no result: UCH37 DUB inh)
S=C(NCc1ccco1)NN=Cc1cccnc1	none (no result: PAFAH2 inh, PAFAH1B3 inh, pPAFAH inh, PAFAH1B2 FP inh, GRIN3A LBD mod)
N#CCC(=O)NN=Cc1ccc(OS(=O)(=O)c2ccccc2)cc1	none (no result: PAFAH2 inh, PAFAH1B3 inh, pPAFAH inh, PAFAH1B2 FP inh, GRIN3A LBD mod)
CN(C)c1nc(NCc2ccccc2)nc(NN=Cc2ccccc2F)n1	none (no result: PAFAH2 inh, PAFAH1B3 inh, pPAFAH inh, PAFAH1B2 FP inh, GRIN3A LBD mod)
CCn1cc(C=NNC(=O)c2ccc3c(c2)OCO3)c(C)n1	none (no result: PAFAH2 inh, PAFAH1B3 inh, pPAFAH inh, PAFAH1B2 FP inh, GRIN3A LBD mod)
CN(C)c1ccc(C=NNC(=O)C(=O)N2CCCCCC2)cc1	none (no result: PAFAH2 inh, PAFAH1B3 inh, pPAFAH inh, PAFAH1B2 FP inh, GRIN3A LBD mod)
COc1ccc(C(=O)NN=C2SCC(=O)N2Cc2ccc3c(c2)OCO3)cc1OC	none (no result: PAFAH2 inh, PAFAH1B3 inh, pPAFAH inh, PAFAH1B2 FP inh, GRIN3A LBD mod)
O=C1NN(c2ccc(Cl)c(Cl)c2)C(=O)/C1=C/c1ccc(-c2ccccc2C(=O)O)o1	PAFAH2 inh 30, PAFAH1B2 FP inh 26 (no result: pPAFAH inh)
Cc1cccc(CSc2ccc3nnc(-c4cccnc4)n3n2)c1	none
O=C(CSC(=S)N1CCCC1)c1ccccc1	none
CC(C)c1ccc(NC2CCCN(C(=O)c3n[nH]c4c3CCC4)C2)cc1 (stereo not given)	PAFAH1B2 FP inh 27
O=C1NC(c2ccc(Cl)c([N+](=O)[O-])c2)Nc2ccccc21 (stereo not given)	none
CCOc1ccc(NS(=O)(=O)c2ccc(-c3coc(C)n3)cc2)cc1	pPAFAH inh 29
NNC(=O)c1cc(-c2ccc(O)cc2)nc2ccc(Br)cc12	GRIN3A LBD mod 11
CSc1nc(N)nc(SCC(=O)Nc2ccc(Cl)cc2)c1C#N	GRIN3A LBD mod 28.6
Cc1ccc(-c2cc(C(=O)NN=C/C=C/c3ccccc3)n[nH]2)o1	none (no result: PAFAH2 inh, PAFAH1B3 inh, pPAFAH inh, PAFAH1B2 FP inh, GRIN3A LBD mod)
COc1ccc(S(=O)(=O)Nc2ccc3c(c2)C(=O)N([C@@H](C)CO)C[C@H](C)[C@H](CN(C)S(=O)(=O)c2ccc(F)cc2)O3)cc1	PAFAH1B2 FP inh 39
COc1ccc(NC(=O)Cn2nnc(-c3ccccc3NS(=O)(=O)c3ccc(OC)cc3)n2)cc1	none
Nc1ccc(CSc2ccc(Cl)cc2)cc1	PAFAH1B2 FP inh 39.0
Cc1ccc2c(c1)c1c3n2CCCNC3CCC1 (stereo not given)	none
Oc1ccc(Cc2ccccc2Cl)c(O)c1	none (no result: pPAFAH inh)
c1ccc(CSc2ccc3nnc(-c4cccnc4)n3n2)cc1	GRIN3A LBD mod 14
COc1cc(/C=N/NC(=O)c2cccc([N+](=O)[O-])c2)ccc1OCc1ccc(C)cc1	GRIN3A LBD mod 17 (no result: UCH37 DUB inh)

Screens as filed in PubChem BioAssay.
